Measured values published in paper PMC8978309 (Materials Advances, 2022).

Tests used:
[1] = Dissolution profile in PBS; format: physicochemical; conditions: PBS pH 7.40, 37 °C
In short: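 Powdered test compound dissolved in 100 mL PBS (pH 7.40) at 37 °C with constant stirring at 150 rpm for 48 h. Release followed by UV absorbance at 208 nm (scan 400–200 nm) against a reagent blank.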

[2] = Dissolution profile in FaSSGF; format: physicochemical; conditions: FaSSGF pH 1.60, 37 °C
In short: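 Test compound stirred in 100 mL fasted-state simulated gastric fluid (HCl/NaCl, pH 1.60) at 37 °C and 150 rpm for 36 h. Dissolved drug quantified directly by UV absorbance at 208 nm (400–200 nm scan) against a reagent blank.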

Hydroxyapatite = format: binding; conditions: PBS pH 7.40, 37 °C
In short: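 20 mg synthetic hydroxyapatite incubated with 3 mL test compound in PBS (0.5 mg mL−1) at 37 °C for 0–11 d. Controls were compound alone and HA alone in PBS. Supernatant collected daily and centrifuged (1500 rpm, 8 min). Bound fraction derived from the fall in supernatant absorbance at 208 nm. Experimental groups done in duplicate.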

[3] = AlamarBlue cytotoxicity assay, MDA-MB-231; format: cell-based, human; conditions: human, MDA-MB-231 cells
In short: (§1)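 MDA-MB-231 cells grown in DMEM with 1% Pen-Strep and 10% FBS at 37 °C, 5% CO2. Seeded at 2.5 × 10^5 cell per mL, then preincubated 24 h. […] Read-out: 10% AlamarBlue in PBS, 4 h, fluorescence ex 560/em 590 nm, normalised to medium control (100%). IC50 by nonlinear regression; triplicates, mean, SD, %CV.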

[4] = tested on: human breast cancer MDA-MB-231 cell line; experiment: AlamarBlue cytotoxicity assay, MDA-MB-231; format: cell-based; conditions: for IC50: Homo sapiens; for relative cell live (%RCL): MDA-MB-231, 15 μM
In short: as §1

[5] = tested on: normal osteoblast-like hFOB 1.19 cell line; experiment: AlamarBlue cytotoxicity assay, hFOB 1.19; format: cell-based, human; conditions: for IC50: Homo sapiens
In short: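 hFOB 1.19 osteoblast-like cells grown in 1:1 DMEM:F-12 with 0.3 mg mL−1 G418 and 10% FBS at 34 °C, 5% CO2. Seeded at 2.5 × 10^5 cell per mL, then preincubated 24 h at 34 °C. Exposed 24, 48 or 72 h to two-fold dilutions (0–200 μM), or to 1.9–15 μM. Read-out: 10% AlamarBlue, 4 h, fluorescence 560/590 nm, relative to medium control. IC50 by nonlinear regression; triplicates.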

[6] = cited from earlier work

## O=P(O)(O)C(O)(Cn1ccnc1)P(=O)(O)O [ZOLE, zoledronate]
[1]
  time to reach maximum dissolution / equilibrium solubility: 30 min
[1]; 150 rpm
  dissolution (ZOLE content released, maximum reached): 100%
[2]
  time to reach maximum dissolution / equilibrium solubility: 3 h
Hydroxyapatite
  time to reach maximum binding to HA: 8 days
Hydroxyapatite; 0–11 d
  maximum binding to HA: 82%
Hydroxyapatite; in 1 d
  binding to HA: 15%
[3]
  viability at 1.9 µM: ~100%
[4]; MDA-MB-231, 24 h
  IC50: > 200 µM
[4]; MDA-MB-231, 48 h
  IC50: > 200 µM
[4]; MDA-MB-231, 72 h
  IC50: 35 ± 4 µM
[4]; MDA-MB-231, 3.8 μM, time not stated (Fig. 9b)
  %RCL: ~100%
[4]; 48 h
  relative cell live (%RCL): 80 ± 2%
[4]; 72 h
  relative cell live (%RCL): 58 ± 2%
[5]; 24 h
  IC50: > 200 µM
[5]; 48 h
  IC50: 86 ± 3 µM
[5]; 72 h
  IC50: 49 ± 4 µM
[5]; hFOB 1.19, 3.8–15 μM, after 24, 48, and 72 h
  cell death (cell viability result in words): no significant cell death
[6]
  bioavailability: < 1%
  maximum plasma concentration: 1 µM
